Reference: ChEMBL document CHEMBL3784994, “Systematic comparison of the mono-, dimethyl- and trimethyl 3-hydroxy-4(1H)-pyridones - Attempted optimization of the orally active iron chelator, deferiprone” (Eur J Med Chem, 2016)

How the values were obtained:
[1] = Binding affinity to iron(3) assessed as pFe3+ values after 5 mins
Procedure, shortened: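 Spectrophotometric titration of ligand with iron(III) in 0.1 M KCl, using a 50 mm path cuvette. KOH was added in 0.1 pH unit steps. After readings were stable (<0.001 pH unit over 3 s), there was a 5 min equilibration, then the spectrum was recorded. Constants were fitted with pHab. pFe3+ was computed at total Fe3+ 1 µM, total ligand 10 µM, pH 7.4.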

[2] = Octanol-water partition coefficient, log P of the compound by shake-flask method; type: physicochemical
Procedure, shortened: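 Shake-flask partition between n-octanol and 25 mM MOPS, pH 7.4, at 25°C. Buffered solution and octanol were mixed at different ratios, stirred vigorously for 15 s, and separated by centrifugation. Aqueous UV absorbance was read before and after partition. P = (A0−A1)Vaq/(A1Vo).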

Liver microsome [3] = experiment: Drug metabolism in human liver microsomes assessed as glucuronidation at 10 uM after 24 hrs by mass spectrophotometry in presence of NADPH and UDPGA; type: ADME
Procedure, shortened: (§1)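 Pooled mixed-gender human liver microsomes (1 mg/mL) with 10 µM hydroxypyridinone in 100 mM PBS, with NADPH and UDPGA systems. Incubated at 37°C for 24 h with gentle shaking, in triplicate; the blank omitted microsomes. Stopped with 4% phosphoric acid and internal standard added, then centrifuged. Cation-exchange SPE, then UPLC–tandem MS on C18 to identify metabolites and quantify % metabolized.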

[4] = Binding affinity to iron(3) assessed as pFe3+ values after 10 to 30 mins
Liver microsome [5] = experiment: Drug metabolism in human liver microsomes assessed as hydroxylation at 10 uM after 24 hrs by mass spectrophotometry in presence of NADPH and UDPGA; type: ADME; procedure, shortened: as §1

SMILES: Cc1cc(=O)c(O)c[nH]1
- Activity [1]: 20.1
- logP [2]: -0.73

SMILES: Cc1[nH]cc(C)c(=O)c1O
- Activity [1]: 19.2
- Drug metabolism (Liver microsome [3]): metabolite_detected
- logP [2]: -0.13

SMILES: Cc1cc(=O)c(F)c[nH]1
- logP [2]: -0.51

SMILES: Cc1c(O)c(=O)ccn1C [DEFERIPRONE]
- Activity [1]: 20.7
- Activity [4]: 20.6
- Drug metabolism (Liver microsome [5]): metabolite_detected
- Drug metabolism (Liver microsome [3]): metabolite_detected

SMILES: Cc1nccc(O)c1O
- Activity [1]: 20.2
- Drug metabolism (Liver microsome [5]): metabolite_detected
- Drug metabolism (Liver microsome [3]): metabolite_detected
- logP [2]: -0.58

SMILES: COc1cn(C)cc(C)c1=O
- logP [2]: -0.85

SMILES: COc1c[nH]ccc1=O
- logP [2]: -0.85

SMILES: Cn1cc(O)c(=O)c(F)c1
- logP [2]: -0.85

SMILES: Cc1c[nH]cc(O)c1=O
- Activity [1]: 20.1
- Drug metabolism (Liver microsome [5]): metabolite_detected
- Drug metabolism (Liver microsome [3]): metabolite_detected
- logP [2]: -0.59

SMILES: COc1c[nH]cc(C)c1=O
- logP [2]: -0.51

SMILES: Cn1ccc(=O)c(O)n1
- Activity [4]: 14.8
- logP [2]: -0.85

SMILES: Cc1cn(C)cc(O)c1=O
- Activity [1]: 20.5
- Drug metabolism (Liver microsome [3]): metabolite_detected
- logP [2]: -0.93

SMILES: Cc1cc(=O)c(O)cn1C
- Activity [1]: 20.4
- Drug metabolism (Liver microsome [3]): metabolite_detected
- logP [2]: -1.19

SMILES: Cc1cn(C)c(C)c(O)c1=O
- Activity [1]: 19.7
- Drug metabolism (Liver microsome [3]): metabolite_detected
- logP [2]: -0.51

SMILES: Cn1ccc(=O)c(O)c1F
- logP [2]: -0.85

SMILES: COc1c[nH]cc(CN(C)C)c1=O
- logP [2]: -0.85

SMILES: Cn1cc(O)c(=O)cn1
- Activity [4]: 17.2
- logP [2]: -0.85
